ChEMBL document CHEMBL3763081, “Synthesis, evaluation and structure-activity relationship of new 3-carboxamide coumarins as FXIIa inhibitors” (Eur J Med Chem, 2016)
≈ marks a conversion by molar mass, not a printed value.

Legend:
[1] = Solubility of compound at pH 6.5; type: physicochemical; conditions: buffer
[2] = target: T1, Coagulation factor XII (Homo sapiens) (UniProt P00748); assay: Inhibition of human factor 12a using S-2302 as substrate assessed as para-nitroaniline release at 50 uM preincubated for 10 mins followed by substrate addition measured after 30 mins by HPLC-UV analysis
T1 sequence (whole entry): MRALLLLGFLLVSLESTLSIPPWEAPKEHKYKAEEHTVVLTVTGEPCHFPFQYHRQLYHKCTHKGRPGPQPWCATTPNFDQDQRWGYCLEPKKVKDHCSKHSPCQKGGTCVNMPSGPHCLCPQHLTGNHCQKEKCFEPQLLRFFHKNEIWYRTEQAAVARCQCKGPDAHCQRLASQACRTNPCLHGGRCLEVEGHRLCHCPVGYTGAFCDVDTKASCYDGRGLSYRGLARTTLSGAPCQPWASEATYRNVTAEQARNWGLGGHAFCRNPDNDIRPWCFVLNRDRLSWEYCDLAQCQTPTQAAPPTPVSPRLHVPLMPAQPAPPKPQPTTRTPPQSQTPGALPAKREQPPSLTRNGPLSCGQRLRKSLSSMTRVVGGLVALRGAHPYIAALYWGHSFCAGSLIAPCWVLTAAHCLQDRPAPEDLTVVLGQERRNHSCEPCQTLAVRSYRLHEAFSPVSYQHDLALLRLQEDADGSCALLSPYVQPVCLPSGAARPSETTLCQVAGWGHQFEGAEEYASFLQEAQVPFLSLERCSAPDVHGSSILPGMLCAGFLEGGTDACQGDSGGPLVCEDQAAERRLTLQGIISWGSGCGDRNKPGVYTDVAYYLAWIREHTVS
Summary of the method: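 Human FXIIa 145 nM in 0.5 mM Tris-Imidazole, 0.15 M NaCl, pH 7.9, preincubated 10 min at 25 C with compound (DMSO). S-2302 (2.5 mM) added and hydrolysis run 30 min, then stopped with 10% acetic acid. Wells diluted 1:1 in acetonitrile. Released p-NA quantified by C18 HPLC-UV at 375 nm (AUC). % inhibition = [1-(AUCdrug/AUCvehicle)]*100.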

[3] = target: T2, Coagulation factor XII (Homo sapiens, UniProt P00748); assay: Inhibition of human factor 12a using S-2302 as substrate assessed as para-nitroaniline release preincubated for 10 mins followed by substrate addition measured after 30 mins by HPLC-UV analysis
T2 sequence (P00748 whole entry): T1 sequence (whole entry)
Summary of the method: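 FXIIa IC50 assay. Human enzyme 145 nM in Tris-Imidazole/NaCl buffer, pH 7.9, 10 min at 25 C with compound, then S-2302 (2.5 mM) for 30 min and acetic acid stop. p-NA AUC measured by HPLC-UV at 375 nm. Nine concentrations from 100 nM upward, in duplicate. Sigmoid fit of % inhibition vs log concentration by non-linear regression; values reported as mean with 95% CI.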

[4] = target: Coagulation factor X (Homo sapiens) (UniProt P00742); assay: Inhibition of human factor 10a using S-2765 as substrate at 100 uM preincubated for 10 mins followed by substrate addition measured for 5 mins by microplate reader analysis
Summary of the method: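 Compound added from DMSO and held with enzyme 10 min at 25 C. S-2765 (1 mM) then added and OD405 followed continuously for 5 min. % inhibition = [1-(slope inhibitor/slope vehicle)]*100.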

[5] = target: Prothrombin (Homo sapiens) (UniProt P00734); assay: Inhibition of human thrombin using S-2238 as substrate at 100 uM preincubated for 10 mins followed by substrate addition measured for 5 mins by microplate reader analysis
Summary of the method: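 Compound (DMSO) preincubated 10 min at 25 C, then S-2238 (2.5 mM). OD405 monitored continuously for 5 min. Slope-based % inhibition against vehicle control.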

[6] = target: Plasma kallikrein (Homo sapiens) (UniProt P03952); assay: Inhibition of human plasma kallikrein using S-2302 as substrate at 100 uM preincubated for 10 mins followed by substrate addition measured for 5 mins by microplate reader analysis; type: cell-free
Summary of the method: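 Human plasma kallikrein 50 nM in 0.05 M Tris-HCl, 0.5 mM EDTA, 0.05% Tween 20, 0.15 M NaCl, pH 7.4. 10 min preincubation with compound at 25 C, then S-2302 (4 mM). OD405 read continuously for 5 min. % inhibition = [1-(slope inhibitor/slope vehicle)]*100.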

[7] = target: T3, Coagulation factor VII (Homo sapiens) (UniProt P08709); assay: Inhibition of human factor 7a using chromozymt-PA as substrate at 100 uM preincubated for 10 mins followed by substrate addition measured for 10 mins by microplate reader analysis
T3 sequence (whole entry): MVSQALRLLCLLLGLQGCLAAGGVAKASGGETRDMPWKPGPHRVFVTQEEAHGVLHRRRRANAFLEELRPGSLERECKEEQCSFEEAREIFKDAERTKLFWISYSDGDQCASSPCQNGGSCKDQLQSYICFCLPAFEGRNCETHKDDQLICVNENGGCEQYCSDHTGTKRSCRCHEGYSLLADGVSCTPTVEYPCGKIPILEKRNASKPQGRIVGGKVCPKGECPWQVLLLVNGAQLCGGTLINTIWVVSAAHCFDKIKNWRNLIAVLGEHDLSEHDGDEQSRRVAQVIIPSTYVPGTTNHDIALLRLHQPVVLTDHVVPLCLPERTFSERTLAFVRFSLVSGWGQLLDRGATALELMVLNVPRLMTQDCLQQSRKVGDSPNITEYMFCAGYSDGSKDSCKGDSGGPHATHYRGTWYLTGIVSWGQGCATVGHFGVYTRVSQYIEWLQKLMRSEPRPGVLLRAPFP
Summary of the method: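 Compound preincubated 10 min at 25 C. Chromozym t-PA (5 mM) added and OD405 monitored continuously for 10 min. Inhibition from slope ratio against vehicle.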

Sequence of Coagulation factor X (Homo sapiens) (P00742 41-179 limits assumed): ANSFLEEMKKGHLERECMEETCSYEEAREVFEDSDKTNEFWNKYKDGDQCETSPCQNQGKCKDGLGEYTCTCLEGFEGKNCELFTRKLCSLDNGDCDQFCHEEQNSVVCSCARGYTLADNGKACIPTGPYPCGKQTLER
Sequence of Coagulation factor X (Homo sapiens) (P00742 235-488 limits assumed): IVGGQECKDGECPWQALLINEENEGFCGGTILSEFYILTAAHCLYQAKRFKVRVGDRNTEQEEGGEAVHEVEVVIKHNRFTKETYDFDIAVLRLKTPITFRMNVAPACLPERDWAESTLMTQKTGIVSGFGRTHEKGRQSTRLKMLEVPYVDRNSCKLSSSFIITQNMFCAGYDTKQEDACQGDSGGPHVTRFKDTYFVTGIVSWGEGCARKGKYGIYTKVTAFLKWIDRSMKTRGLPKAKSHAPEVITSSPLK
Sequence of Plasma kallikrein (Homo sapiens) (P03952 20-390 limits assumed): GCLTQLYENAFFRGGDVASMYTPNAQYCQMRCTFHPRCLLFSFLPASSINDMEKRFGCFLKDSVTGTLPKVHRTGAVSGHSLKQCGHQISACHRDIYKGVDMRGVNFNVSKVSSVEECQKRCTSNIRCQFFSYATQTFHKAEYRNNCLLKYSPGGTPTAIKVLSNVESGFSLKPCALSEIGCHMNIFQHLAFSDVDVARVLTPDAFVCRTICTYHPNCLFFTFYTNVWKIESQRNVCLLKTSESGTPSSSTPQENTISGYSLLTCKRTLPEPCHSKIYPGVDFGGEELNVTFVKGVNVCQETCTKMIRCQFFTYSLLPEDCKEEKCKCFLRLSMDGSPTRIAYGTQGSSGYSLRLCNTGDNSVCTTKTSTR
Sequence of Plasma kallikrein (Homo sapiens) (P03952 391-638 limits assumed): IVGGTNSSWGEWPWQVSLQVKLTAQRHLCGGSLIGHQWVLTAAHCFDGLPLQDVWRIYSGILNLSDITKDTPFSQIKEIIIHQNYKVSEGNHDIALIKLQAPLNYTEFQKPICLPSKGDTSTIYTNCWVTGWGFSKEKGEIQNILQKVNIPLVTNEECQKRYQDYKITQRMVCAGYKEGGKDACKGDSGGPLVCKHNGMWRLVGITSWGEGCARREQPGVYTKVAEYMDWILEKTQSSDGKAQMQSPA

| solubility [1] [µg/mL] | inhibition [2] [%] | IC50 [3] [µM] | inhibition [4] [%] | inhibition [5] [%] | inhibition [6] [%] | inhibition [7] [%] | SMILES |
| --- | --- | --- | --- | --- | --- | --- | --- |
| 2400 (≈ 6420 µM) | 26 | – | – | – | – | – | CN(C)CCNC(=O)c1cc2cc(Cl)cc(Br)c2oc1=O |
| 1.5 (≈ 3.8 µM) | 90 | 41 | < 10 | < 10 | < 10 | < 10 | O=C(Nc1ccc(O)cc1)c1cc2cc(Cl)cc(Br)c2oc1=O |
| 0.11 (≈ 0.256 µM) | 99 | 8 | < 10 | < 10 | < 10 | < 10 | O=C(Nc1ccc(Cl)cc1O)c1cc2cc(Cl)cc(Br)c2oc1=O |
| 700 (≈ 1930 µM) | 28 | – | – | – | – | – | O=C(Nc1ccccc1)c1cc2cc(CN3CCCCC3)ccc2oc1=O |
| 400 (≈ 962 µM) | 17 | – | – | – | – | – | O=C(NCCN1CCOCC1)c1cc2cc(Cl)cc(Br)c2oc1=O |
| 400 (≈ 1080 µM) | 20 | – | – | – | – | – | O=C(NCCN1CCOCC1)c1cc2cc(Cl)cc(Cl)c2oc1=O |
| 48 (≈ 132 µM) | 18 | – | – | – | – | – | O=C(Nc1ccccc1)c1cc2cc(CN3CCOCC3)ccc2oc1=O |
| 36 (≈ 78.8 µM) | 75 | – | – | – | – | – | O=C(O)c1cc(Cl)ccc1NC(=O)c1cc2cc(Cl)cc(Br)c2oc1=O |
| 61900 | 23 | – | – | – | – | – | NCCNC(=O)c1cc2cc(Cl)cc(Br)c2oc1=O.O=C(O)C(F)(F)F |
| 0.71 (≈ 1.8 µM) | 99 | 7 | < 10 | < 10 | < 10 | < 10 | O=C(Nc1ccccc1O)c1cc2cc(Cl)cc(Br)c2oc1=O |
| 3400 (≈ 9760 µM) | 21 | – | – | – | – | – | O=C(Nc1ccccc1)c1cc2cc(CN3CCCC3)ccc2oc1=O |
| 500 (≈ 1090 µM) | 14 | – | – | – | – | – | O=C(NCCN1CCOCC1)c1cc2cc(Br)cc(Br)c2oc1=O |
| 3000 (≈ 7180 µM) | 30 | – | – | – | – | – | CN(C)CCNC(=O)c1cc2cc(Br)cc(Br)c2oc1=O |
| 1.4 (≈ 3.55 µM) | 90 | 34 | < 10 | < 10 | < 10 | < 10 | O=C(Nc1cccc(O)c1)c1cc2cc(Cl)cc(Br)c2oc1=O |
| 2200 (≈ 6680 µM) | 29 | – | – | – | – | – | CN(C)CCNC(=O)c1cc2cc(Cl)cc(Cl)c2oc1=O |
| 0.1 (≈ 0.233 µM) | 99 | 5 | < 10 | < 10 | < 10 | < 10 | O=C(Nc1cc(Cl)ccc1O)c1cc2cc(Cl)cc(Br)c2oc1=O |
| 52 (≈ 176 µM) | 14 | – | – | – | – | – | O=C(Nc1ccccc1)c1cc2cc(CO)ccc2oc1=O |
| 2900 (≈ 8280 µM) | 14 | – | – | – | – | – | CCN(CC)Cc1ccc2oc(=O)c(C(=O)Nc3ccccc3)cc2c1 |
| 9900 | 26 | – | – | – | – | – | Cl.NCc1ccc2oc(=O)c(C(=O)Nc3ccccc3)cc2c1 |
| 0.59 (≈ 1.56 µM) | 90 | 16 | < 10 | < 10 | < 10 | < 10 | O=C(Nc1ccccc1)c1cc2cc(Cl)cc(Br)c2oc1=O |
